# Screens: PubChem BioAssay, The Scripps Research Institute Molecular Screening Center
# Sampled rows, rich in hits. Any-hit rate of the full collection: about 3.2%.
# OX1R antag-1: OX1R (HCRTR1) antagonists, primary screen, fluorescence, CHO/OX1R cells, Fluo-8 calcium, orexin A; Fluo-8 calcium fluorescence; AID 434989, 2010; Orexin/Hypocretin receptor type 1 (Homo sapiens), O43613; hit rate 0.43% among 330,000; inhibition, % at 5 µM;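 active = inhibition above its plate's threshold, mean inhibition of all tested compounds on the plate plus 3 SD, cut at about 37% in these data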;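 note: 0% = orexin A challenge wells and 100% = SB-334867-A antagonist wells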
# Target sequence (O43613 whole entry, looked up): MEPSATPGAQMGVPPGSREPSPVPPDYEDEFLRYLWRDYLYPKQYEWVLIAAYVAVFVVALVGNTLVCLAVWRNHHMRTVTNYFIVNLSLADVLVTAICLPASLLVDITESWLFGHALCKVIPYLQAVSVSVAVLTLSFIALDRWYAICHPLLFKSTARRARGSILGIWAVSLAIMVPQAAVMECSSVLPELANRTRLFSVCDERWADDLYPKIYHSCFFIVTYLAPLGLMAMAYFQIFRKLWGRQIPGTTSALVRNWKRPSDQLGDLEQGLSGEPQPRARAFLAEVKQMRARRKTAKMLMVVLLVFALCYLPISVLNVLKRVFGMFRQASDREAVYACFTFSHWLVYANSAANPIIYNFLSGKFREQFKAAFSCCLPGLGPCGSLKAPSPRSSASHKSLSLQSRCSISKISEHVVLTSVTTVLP
# GPR7 antag: GPR7 receptor antagonists, primary screen, cell-based, fluorescence, single concentration; GPR7-expressing cells, fluorescence antagonist assay; inhibition, % at 4.4 µM; hit rate 1.1% among 290,000; AID 1861, 2009; in the data active = inhibition above about 16%, passing the limit was not always enough;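 note: cells stimulated with the agonist NPW; 0% = agonist with vehicle and 100% = vehicle without agonist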
# Target sequence (P48145 whole entry, looked up): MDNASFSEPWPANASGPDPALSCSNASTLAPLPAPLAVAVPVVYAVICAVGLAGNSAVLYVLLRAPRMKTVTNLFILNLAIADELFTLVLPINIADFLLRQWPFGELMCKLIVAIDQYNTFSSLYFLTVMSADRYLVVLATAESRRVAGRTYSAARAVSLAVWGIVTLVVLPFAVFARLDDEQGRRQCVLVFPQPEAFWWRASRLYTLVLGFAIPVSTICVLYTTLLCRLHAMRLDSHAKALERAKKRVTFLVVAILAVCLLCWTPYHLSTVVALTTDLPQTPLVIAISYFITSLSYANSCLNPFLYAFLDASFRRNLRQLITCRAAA
# TRPN1 ag: zebrafish TRPN1 channel agonists, primary screen, cell-based, HEK293, calcium fluorescence; transient receptor potential cation channel N1 (TRPN1/NompC), Danio rerio; HEK293 zebrafish TRPN1-YFP, Fluo-8 calcium fluorescence; 100% = response to 87 µM carbachol; activation, % at 3 µM; hit rate 0.18% among 220,000;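 active = activation above its plate's cutoff, the mean activation of test wells on that plate plus 3 SD, cut at about 19% in these data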;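 note: 0% = DMSO alone and 100% = 87 µM carbachol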
#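 System: zebrafish TRPN1-YFP in HEK293 cells / Dosing: 3 µM single point / Timing: dye loading 1 h at 37 °C, then 30 min room temperature / Signal: Fluo-8 calcium fluorescence, excitation 470-495 nm, emission 515-575 nm / Read-out basis: percent activation from peak over basal fluorescence ratio, control-normalized / Control set: high carbachol 87 µM, low DMSO alone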
# OX1R antag-2: antagonists of human orexin 1 receptor (OX1R); Orexin/Hypocretin receptor type 1 (Homo sapiens), O43613; OX1R-expressing cells, FRET antagonist read-out; inhibition, % at 6.6 µM; hit rate 1.8% among 330,000; AID 485270, 2010; in the data active = inhibition mostly above about 38%, no sharp cut-off; inactive = mostly below about 40%;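 note: 0% = agonist challenge alone and 100% = reference antagonist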
# CHO parental Ca: ATP-evoked calcium signal inhibitors, parental CHO, primary screen, counter-screen for OX1R antagonist project, cell-based, fluorescence, Fluo-8 calcium dye; AID 463079, 2010; parental CHO-K1, ATP-induced calcium, Fluo-8 fluorescence; inhibition, % at 5.6 µM; hit rate 0.63% among 330,000;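 active = inhibition above that plate's mean sample inhibition plus 3 SD, cut at about 26% in these data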;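 note: 0% = ATP-challenged DMSO wells and 100% = DMSO wells without ATP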
#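 Assay system: untransfected parental CHO cell line. Also added: ATP agonist challenge. Dosing: one dose, 5.6 µM nominal. Measured by: Fluo-8 fluorescence. Read-out: % inhibition. Benchmarks: ATP wells versus no-ATP DMSO wells. Repeats: no replicates.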
# TRPML3 agonist: human TRPML3 channel agonists, primary screen, cell-based, HEK293 TRPML3-YFP, Fluo-8 calcium fluorescence, 3 µM; Mucolipin-3 (Homo sapiens), Q8TDD5; 100% = the carbachol control signal; activation, % at 3 µM; hit rate 0.29% among 220,000; AID 1448, 2008;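 active = activation above its plate's cutoff, the mean activation of the plate's test wells plus 3 SD, cut at about 12% in these data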;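 note: 0% = DMSO only wells and 100% = carbachol wells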
#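 Test system: HEK293 cells stably carrying human TRPML3-YFP; Doses: single dose, 3 µM final nominal compound, 0.3% DMSO final; Schedule: dye loading 1 h 37 °C then 30 min ambient, 125 s read; Technique: Fluo-8 calcium fluorescence; Benchmarks: high control carbachol 87 µM, low control DMSO.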
# OX1R HTRF conf: OX1R (HCRTR1) antagonists, confirmation, cell-based, HTRF. shares compounds with OX1R antag-2. OX1R-expressing cells, HTRF antagonist assay. inhibition, % at 6.6 µM. hit rate 49% among 1,800. AID 492964, 2010; in the data active = inhibition above about 55%;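 note: CHO cells expressing OX1R stimulated with orexin A at about EC80; 0% = agonist challenge alone and 100% = reference antagonist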
# CHO-K1 HTRF cnt: signal inhibition in parental CHO-K1 cells, counter-screen for OX1R antagonist project, cell-based, HTRF | shares compounds with OX1R antag-2 | HTRF counterscreen | inhibition, % at 6.6 µM | hit rate 48% among 1,800; in the data active = inhibition above about 17%;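 note: 0% = agonist challenge with vehicle and 100% = vehicle alone without agonist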
# * hit, by the source's call; nt = no result given.
SMILES,OX1R antag-1,GPR7 antag,TRPN1 ag,OX1R antag-2,CHO parental Ca,TRPML3 agonist,OX1R HTRF conf,CHO-K1 HTRF cnt
Cc1cccc2[nH]c(CN(C)Cc3nc(CC4CC4)no3)nc12,-22.1,-0.1,0.3,22.9,-23.9,-0.3,nt,nt
COc1ccc(NC(=O)c2cc3ccc(O)cc3o/c2=N\O)cc1,8.8,14.1,nt,85.4*,-1.8,nt,75.7*,9.3
CCC1(C)N=c2c(c(=O)n(C)c(=O)n2C)=NO1 (stereo unspecified),3.5,9.3,-0.1,123.4*,-4.8,0.9,20.7,25.6*
COC(=O)CN1C(=O)N/C(=C/c2ccccc2OC)C1=O,-16.5,-5.6,0.2,119.1*,-5.3,0.0,19.4,6.3
COc1ccc2nc(COC(=O)c3ccco3)c(C(C)=O)[n+]([O-])c2c1,-5.7,-2.0,0.8,125.5*,-27.6,1.1,31.8,34.9*
COC(=O)C1CCN(C2=C(NS(=O)(=O)c3ccc(Cl)cc3)C(=O)c3ccccc3C2=O)CC1,-27.0,11.7,-0.3,97.6*,-7.8,-0.8,46.3,59.4*
COc1c(C)cc(C(=O)C2CCCN(C(=O)c3cccc(F)c3)C2)cc1C (stereo unspecified),8.7,-16.9,2.1,105.7*,-3.1,3.3,87.7*,-0.4
Nc1c(N=Nc2ccccc2F)c(=O)[nH]n1-c1ccccc1,21.9,13.9,0.9,85.8*,-9.3,0.6,67.0*,12.5
O=C(c1ccc(Cl)c(S(=O)(=O)N2CCc3ccccc32)c1)N1CCN(c2ccccc2O)CC1,-2.5,nt,nt,10.8,-7.4,nt,nt,nt
Cc1ccc2ncnc(Nc3ccc(C)c(C)c3)c2c1,-28.6,-4.8,-1.5,78.2*,-12.6,-0.7,42.1,11.5
Cc1ccc2cc3cc(C(=O)NCCCN4CCCCCC4)oc3nc2c1,-24.1,-4.4,0.9,82.2*,-27.4,0.5,42.3,36.2*
CC(=O)Nc1ccc(N/C(N)=N/c2nc(C)cc(C)n2)cc1,-18.4,-4.6,1.1,8.2,-14.9,0.7,nt,nt
O=C(/C=C/c1ccc([N+](=O)[O-])cc1)NCc1cccnc1,-3.4,13.8,-0.1,104.3*,2.6,0.6,35.5,36.3*
N#Cc1cc2c(=O)n3ccccc3nc2n(CC2CCCO2)c1=N (stereo unspecified),nt,-9.2,0.9,nt,nt,-0.2,nt,nt
COc1ccc(Cn2c(=N)c(C(=O)NC3CCCCC3)cc3c(=O)n4ccccc4nc32)cc1,-31.5,22.8,nt,21.9,-7.0,nt,nt,nt
COc1ccc(-n2nc(C(=O)N3CCCCC3)c(C)c(C#N)c2=O)cc1,-12.1,-1.7,-0.7,112.9*,-8.8,0.1,77.3*,50.3*
O=C(O)c1cccc(NC2=C(n3nnc4ccccc43)C(=O)c3ccccc3C2=O)c1,5.6,-5.9,0.4,148.5*,-7.3,0.4,94.3*,95.3*
CCOc1ccc(Nc2oc(-c3ccco3)nc2C#N)cc1,-8.9,-4.8,-0.1,21.9,-4.9,-0.3,nt,nt
COc1ccccc1C(=O)NCC(=O)OCC(=O)c1cccc2ccccc12,-13.4,nt,nt,13.5,-20.3,nt,nt,nt
CN(C(=O)CSc1ncc(C(F)(F)F)cc1Cl)c1c(N)n(Cc2ccccc2)c(=O)[nH]c1=O,20.1,-2.0,0.9,88.5*,-1.5,0.2,68.0*,3.8
Cc1ccc(SCc2c(C(=O)N/N=C/c3ccccc3)nnn2-c2nonc2N)cc1,22.1,-10.1,1.4,47.2,-46.6,5.6,nt,nt
O=C(NCCc1ccccc1)[C@@H]1CC=C[C@@H]2CCN(Cc3ccccc3)C(=O)[C@@H]21,13.3,nt,nt,78.7*,-13.6,nt,88.8*,6.9
O=C(COc1ccc(C(=S)N2CCCC2)cc1)Nc1ccccc1C(F)(F)F,18.7,-10.7,nt,82.9*,-13.5,nt,72.1*,15.8
C=CCO/N=C(/C)c1ccc(Oc2cnccn2)cc1,4.0,-3.0,-0.4,15.4,-5.5,-0.4,nt,nt
COc1cccc(C(=O)N(Cc2nc(-c3cccc(C)c3)no2)C(C)C)c1OC,11.4,-12.2,-1.0,81.0*,-12.6,-0.6,68.6*,-9.1
SMILES,OX1R antag-1,GPR7 antag,TRPN1 ag,OX1R antag-2,CHO parental Ca,TRPML3 agonist,OX1R HTRF conf,CHO-K1 HTRF cnt
Cc1cccc([C@@H]2[C@@H]3C(=O)N(Cc4ccccc4)C(=O)[C@@H]3[C@]3(CC(C)C)C(=O)N(c4cccc(F)c4)C(=O)N23)c1,-15.6,nt,nt,25.9,-30.7,nt,nt,nt
Cc1cccc(N/C=C/C(=C(C#N)C#N)N(C)C)c1,1.8,-11.8,0.2,5.7,-3.1,0.5,nt,nt
CN(c1ccc(O)cc1)c1nc(O)c(C2=c3ccccc3=NC2=O)s1,10.2,nt,nt,78.8*,-17.2,nt,45.4,13.1
COc1cc(C(=O)Nc2cccc(-c3nc4cc(C)ccc4o3)c2)cc(OC)c1OC,-15.8,-11.5,0.9,42.3,-16.2,0.6,nt,nt
COc1ccccc1C(=O)NCCCCNC(=O)c1ccccc1OC,14.0,nt,nt,79.3*,-9.8,nt,59.1*,0.7
CCOC(=O)C1=C(C)N(C[C@@H]2CC[C@@H](Cc3ccc(-c4ccccc4)cc3)O2)C(=O)NC1c1ccc(-c2ccccc2)cc1 (stereo partly specified),6.3,nt,nt,6.3,2.4,nt,nt,nt
CCOC(=O)N1CCN(C2=C(NS(=O)(=O)c3ccc(C)cc3)C(=O)c3ccccc3C2=O)CC1,-28.0,-10.7,nt,82.7*,-23.3,nt,57.7*,90.8*
[O-][n+]1onc2c1CCc1nnc(-c3ccccc3)cc1-2,-18.2,12.1,0.4,150.9*,-20.6,0.1,38.6,69.6*
CC1=NN(C(N)=S)C(=O)C1N=Nc1ccccc1C (stereo unspecified),-23.4,-7.1,-0.9,96.0*,-31.4,-1.0,31.4,17.1*
CCOC(=O)c1nn(-c2ccccc2C)c(=O)cc1OCC(=O)Nc1cccc(OC)c1,-12.9,nt,nt,9.0,-5.1,nt,nt,nt
COC(=O)Nc1nn(-c2ccc(OC)cc2)c(=O)c(C#N)c1C,-1.3,-4.8,-0.1,166.3*,-11.4,0.2,59.2*,91.0*
C=CCn1c(SCC(=O)N(CCOC)c2c(N)n(CC(C)C)c(=O)[nH]c2=O)nc2ccccc21,5.2,nt,nt,0.8,-18.1,nt,nt,nt
CCN(CC)S(=O)(=O)c1ccc(Oc2ccccc2OC)cc1,-14.7,-6.8,-1.7,11.9,20.2,11.1,nt,nt
